From PubChem
Compounds with a hit are over-represented: about 29% of the library has one in this group of screens.
CYP2C19 activ – increases human CYP2C19 enzyme activity. recombinant CYP2C19, luciferin-H EGE luminescence; active compounds read high; 0 = fully inhibited enzyme, 1 = untreated enzyme. P33261. 96,000 tested, under 10 active. activation factor at 5 µM. AID 1025;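 active means activation factor of at least 2 at 5 µM in the primary screen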
Target sequence (P33261 whole entry, looked up): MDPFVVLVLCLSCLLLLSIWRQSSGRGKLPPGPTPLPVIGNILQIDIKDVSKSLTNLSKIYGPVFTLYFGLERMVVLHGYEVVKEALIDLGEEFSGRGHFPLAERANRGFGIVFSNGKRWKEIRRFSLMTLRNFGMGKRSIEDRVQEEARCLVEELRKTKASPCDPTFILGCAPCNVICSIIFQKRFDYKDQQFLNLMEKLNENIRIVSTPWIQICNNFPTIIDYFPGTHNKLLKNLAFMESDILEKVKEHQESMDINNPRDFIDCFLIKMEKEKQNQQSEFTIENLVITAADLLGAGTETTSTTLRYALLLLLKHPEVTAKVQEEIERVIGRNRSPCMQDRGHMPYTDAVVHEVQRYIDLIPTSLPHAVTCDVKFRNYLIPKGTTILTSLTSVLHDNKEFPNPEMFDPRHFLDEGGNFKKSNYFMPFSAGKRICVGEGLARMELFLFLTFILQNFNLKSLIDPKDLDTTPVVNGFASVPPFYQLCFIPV
tolC growth inh – blocks growth of E. coli BW25113 tolC mutant; OD615; growth inhibition, % at 10 µM (by protocol); hit rate 2.2% among 65,000; AID 573;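 active means growth inhibition at or above a cutoff equal to the mean over every tested compound plus 3 SD, cut at about 60% in these data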;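 further: growth measured after 20 h incubation at 37 °C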
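Test system: tolC-deleted E. coli BW25113 | Medium: LB with kanamycin 50 µg/mL | Compound dosing: Single concentration, 10 µM final per compound | Schedule: 37 °C, 20 h exposure | Measured by: OD at 615 nm | Evaluation: Percent growth inhibition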
CYP2C9 inh – inhibitors of human CYP2C9; P11712; CYP2C9 Supersomes, luciferin-H conversion, luminescence; inhibition, % at 5 µM; hit rate 20% among 96,000; AID 777;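 active means blocking of liver enzyme CYP2C9 beyond about 50% at 5 µM, limit read from the data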
E coli WT exp – growth inhibitors of E. coli BW25113 wild type. AID 710. OD600 absorbance. growth inhibition, % at 100 µM. hit rate 0.15% among 98,000;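 active means growth inhibition above about 50% at one test dose, limit read from the data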;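 further: growth measured after 20 h incubation at 37 °C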
CYP2C9 act – activators of human CYP2C9; activation factor at 5 µM; AID 1024; hit rate 1.4% among 96,000; P11712; recombinant CYP2C9, luciferin-H conversion, luminescence; active compounds read high; factor 1 = untreated enzyme, 0 = blocked;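 active means activation factor of 2 or more for CYP2C9 at a 5 µM dose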
CYP2C19 inhib – human CYP2C19 inhibition | CYP2C19 Supersomes, luciferin-H EGE luminescence, 30 min | hit rate 21% among 96,000 | inhibition, % at 5 µM | AID 778 | P33261;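 active means CYP2C19 inhibition above a set limit at 5 µM in the primary screen, cut at about 50% in these data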
A number is an active result; – = inactive; · = no result shown.

SMILES	CYP2C19 activ	tolC growth inh	CYP2C9 inh	E coli WT exp	CYP2C9 act	CYP2C19 inhib
C=CCn1c(SCc2ccc(Cl)cc2)nc2c1c(=O)[nH]c(=O)n2C	–	–	–	–	–	–
CCOC(=O)C1CCN(Cc2oc(CO)cc(=O)c2O)CC1	–	·	–	–	–	–
Cn1cnnc1SC(C(=O)Nc1cccc(C(F)(F)F)c1)c1ccccc1 (stereo not given)	–	·	73	–	–	71
CC(OC(=O)c1cc2sccc2n1C)C(=O)NCC1CCCO1 (stereo not given)	–	–	–	–	–	–
C=CCn1cc(C(=O)NCc2cccnc2)c(=O)c2cc(S(=O)(=O)N(CC)CC)ccc21	–	–	89.4	–	–	–
CCOc1ccc(S(=O)(=O)NCCSCc2ccco2)cc1	–	·	–	–	–	–
CN(C)c1ccc(C2OC(=O)C3(CCCC3)C(=O)C2(C)C)cc1 (stereo not given)	–	–	–	–	–	–
O=C(c1ccc2c(c1)OCO2)N1CCN(c2ccccc2)CC1	–	–	–	–	–	87.9
CCCN1CCN(C(=O)C2CCN(S(=O)(=O)c3ccc4c(c3)oc(=O)n4C)CC2)CC1	–	–	–	–	–	–
C=CCn1c(-c2ccc(OC)cc2)nc2ccccc21	–	–	76.5	–	–	72.6
CCCCC(=O)NC(c1ccc(OC)c(OC)c1)c1c(O)ccc2ccccc12 (stereo not given)	–	·	88.4	–	–	63.1
COc1cc(-c2nc3cnccn3c2Nc2ccccc2)ccc1O	–	–	51.2	–	–	–
Cc1ccc(C2=N/C(=C\N3CCCCC3)C(=O)O2)cc1	–	·	66	–	–	84
Cc1nc2sccn2c(=O)c1CCN1CCC(=C(c2ccccc2)c2ccc(F)cc2)CC1	·	–	·	·	·	·
CCC(=O)N1CCN=C1SCc1ccc(Cl)cc1	–	–	–	–	–	84
CCCCc1nc(NCCNC(=O)c2ccco2)c(C#N)c2c1CSC(C)(C)C2	–	–	93	–	–	68
CCn1c(COc2ccccc2)nnc1SCC(=O)CC(=O)Nc1ccccc1OC	–	–	–	–	2.1	–
O=C(c1ccc(Br)o1)N1CCN(C/C=C/c2ccccc2)CC1	–	–	63	–	–	65
Cc1cc(C)n(CC(O)Cn2c3ccccc3c3ccccc32)c(=O)n1 (stereo not given)	–	–	72	–	–	84
COCCn1c(SCC(=O)Nc2ccc3c(c2)OCCO3)nnc1-c1c[nH]c2ccccc12	–	–	58	–	–	–
CCOC(=O)N1CCC(NC(=O)c2cc(S(=O)(=O)N(CC)CC)ccc2F)CC1	–	·	–	–	–	–
Cc1ccc(C)c(CN2C(=O)C3(OCCCO3)c3ccccc32)c1	–	–	72	–	–	52
COCCNC(=O)Cn1c(=O)n(Cc2ccc(C(=O)NCc3ccco3)cc2)c(=O)c2ccccc21	·	–	·	·	·	·
O=C(NCc1cccnc1)/C(=C/c1ccc(-c2cccc(C(F)(F)F)c2)o1)NC(=O)c1ccccc1	–	·	–	–	–	–
C/C(=N/NC(=O)Cc1cccc2ccccc12)c1cccs1	–	·	–	–	–	76
SMILES	CYP2C19 activ	tolC growth inh	CYP2C9 inh	E coli WT exp	CYP2C9 act	CYP2C19 inhib
CCn1c(SCC(=O)N2CCCc3ccccc32)nc2cccnc21	–	–	–	–	–	–
O=c1[nH]c(NCc2ccccc2)nc2c1CCCC2	–	–	–	–	–	–
CC(=O)N1CCN=C1SCc1ccccc1F	–	–	–	–	–	–
COc1ccc(CNC(=O)C(c2ccc(C)o2)N(C(=O)c2csnn2)c2ccc(C(C)C)cc2)cc1 (stereo not given)	–	·	52	–	–	51
O=C(COC(=O)C1CCCCC1C(=O)N1CCc2ccccc21)NCc1ccco1 (stereo not given)	–	–	71.1	–	–	87.3
COc1ccc(C2c3sc(=O)[nH]c3SC3C(=O)N(c4ccccc4)C(=O)C32)cc1 (stereo not given)	–	–	81	–	–	62
COc1ccc2oc(=O)c(C(=O)N3c4ccccc4CC3C)cc2c1 (stereo not given)	–	·	68	–	–	–
COC(=O)[C@H](CCSC)NC(=O)N1CCC(C)CC1	–	·	96	–	–	97
COC(=O)c1ccc(C(=O)OC)c(NC(=O)CSCc2ccccc2Br)c1	–	·	–	–	–	–
O=C(NCc1ccc(Cl)cc1)C1CCCN(S(=O)(=O)c2cnc[nH]2)C1 (stereo not given)	–	–	96	–	–	99
O=C(Nc1ccc(Cl)cc1Cl)C1CCC(=O)N1Cc1ccccc1Cl (stereo not given)	–	·	–	–	–	51
CCOC(=O)/C(C#N)=C/c1ccc(OC)c(OC)c1	–	·	–	–	–	–
Cc1cc(C)c2c3c(sc2n1)C(=O)N(Cc1ccccc1)CC(=O)N3	–	·	–	–	–	–
COc1cc(C2=NOC(C(=O)N3CCOCC3)C2)cc(OC)c1OC (stereo not given)	–	–	–	–	–	–
Cc1ccc2ncccc2c1NS(=O)(=O)c1ccccc1	–	–	–	–	–	57.2
C=CCN1CC(c2nc3ccccc3n2Cc2ccccc2)CC1=O (stereo not given)	–	–	–	–	–	–
O=c1ccc(/C=C/c2ccccc2)nn1Cc1ccc(Cl)cc1Cl	–	·	–	–	–	–
CCCC(=O)c1c[nH]c(C(=O)NCCCN2CCOCC2)c1	–	·	–	–	–	–
CCCn1c(N)c(Sc2ccc(Cl)cc2)c(=O)n(CCC)c1=O	–	–	57.6	–	–	89.8
CCn1c(SC(C)C(=O)OC)nnc1-c1c[nH]c2ccccc12 (stereo not given)	–	–	–	–	–	66
Cc1ccccc1OCC(=O)Nc1ccccc1CO	–	–	–	–	–	72.2
COc1ccc(CN2CCC(CNC(=O)NC3CCCCC3)CC2)cc1	–	–	–	–	–	–
Cc1ccc(S(=O)(=O)N(CCCN2CCCC2=O)Cc2cc3c(C)ccc(C)c3[nH]c2=O)cc1	–	·	63	–	–	–
O=C(Cn1ncc2c(=O)oc3ccccc3c21)N(Cc1ccco1)C1CCCCC1	·	–	·	–	·	·
CC(=O)N1c2ccccc2C(C)(c2ccccc2)CC1(C)C (stereo not given)	–	·	54	–	–	64
SMILES	CYP2C19 activ	tolC growth inh	CYP2C9 inh	E coli WT exp	CYP2C9 act	CYP2C19 inhib
O=C(N/N=C/c1ccc(O)cc1)c1ccc(COc2cc(Cl)ccc2Cl)o1	–	·	–	–	–	–
COCCOC(=O)C1=C(C)N=C2SCCC(=O)N2C1c1ccc(OC(=O)c2ccco2)cc1 (stereo not given)	–	–	73	–	–	73
COc1ccc2cc(C(c3nnnn3C3CCCC3)N3CCc4ccccc4C3)c(=O)[nH]c2c1 (stereo not given)	–	–	–	–	–	–
COc1ccc(NC(=O)Nc2ccccc2C(=O)N2CCCC2)cc1	–	–	–	–	–	–
CC1(C)CC(c2csc(N)n2)CCO1 (stereo not given)	–	–	–	–	–	–
CC1C/C(=N/NC(=O)c2cccc(F)c2)c2ccc(O)cc2C1 (stereo not given)	–	·	–	–	–	51
COc1ccc2c(CC(=O)N3CCc4ccccc43)coc2c1	–	·	–	–	–	64
Cc1ccc(C)c(-c2cc(C(=O)Nc3sc(C)c(C)c3C(N)=O)c3ccccc3n2)c1	–	·	96	–	–	–
Cc1ccc(N2CCN(/N=C/c3sccc3C)CC2)cc1	–	·	–	–	2.8	–
